From paper PMC8916014 (Proceedings of the National Academy of Sciences of the …, 2022)

Legend:
[1] = tested on: E. coli ATCC25922 with purified LPS from E. coli O111:B4; assay: LPS-mediated antimicrobial block assay; type: cell-based, Escherichia coli; conditions: LPS 25 μg/mL
Method in brief: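 A virtual-colony count assay gave the fold-change in MBC against E. coli across different concentrations of added purified LPS. Polymyxin B and kanamycin were run as comparators.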

[2] = tested on: E. coli ATCC25922 with purified E. coli 70S ribosome; assay: bacterial ribosome-mediated antimicrobial block assay; type: cell-based, Escherichia coli; conditions: 70S ribosome 12.5 nM
Method in brief: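 MBC fold-change against E. coli with exogenous E. coli 70S ribosome was determined by virtual-colony count assay. Polymyxin B and kanamycin served as comparators. Triplicate experiments were reported as mean ± SD, with one- or two-way ANOVA and Bonferroni correction.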

[3] = tested on: E. coli ATCC25922 outer membrane; assay: outer membrane permeability assay; type: cell-based, Escherichia coli; conditions: E. coli ATCC25922, 1 h treatment, 0.195–100 μM
Method in brief: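 E. coli ATCC25922 was treated with test compound for 1 h, then probed with NPN. NPN fluorescence intensity served as the measure of outer-membrane permeability and was normalized to relative fluorescence intensity. Experiments were run in triplicate and reported as mean ± SD.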

[4] = tested on: K. pneumoniae (ATCC 13883); assay: in vivo efficacy, K. pneumoniae-induced pneumonia; design: species or system C57BL/6 mice; conditions: 2 mg/kg intratracheal
S. aureus (ATCC 25923) = assay: in vivo efficacy, S. aureus-induced pneumonia; design: species or system C57BL/6 mice; conditions: 2 mg/kg intratracheal

For `NC[C@H]1O[C@H](O[C@H]2[C@H](O)[C@@H](O[C@H]3O[C@H](CO)[C@@H](O)[C@H](N)[C@H]3O)[C@H](N)C[C@@H]2N)[C@H](O)[C@@H](O)[C@@H]1O` [kanamycin], the “fold change in MBC in presence of LPS” value [1] was “no effect” and the “fold change in MBC in presence of E. coli 70S ribosome” value [2] was “antagonized”.

For polymyxin B [PMB], the “permeability of bacterial OM (NPN fluorescence)” value [3] was “increased the permeability of bacterial OM in a dose-dependent manner”, the “fold change in MBC in presence of LPS” value [1] was “fourfold” and the “fold change in MBC in presence of E. coli 70S ribosome” value [2] was “failed to affect activity”. For the same compound, the survival rate [4] was 100% and the “efficacy in S. aureus-induced pneumonia” value (S. aureus (ATCC 25923)) was “ineffective”.
